Data on 21 compounds can be found in ChEMBL document CHEMBL4425122, “Discovery of 1-(1H-Pyrazolo[4,3-c]pyridin-6-yl)urea Inhibitors of Extracellular Signal-Regulated Kinase (ERK) for the Treatment of Cancers” (J Med Chem, 2016).

As a reminder, the IC50 is the concentration that gives 50% inhibition. In general, solubility refers to the concentration that dissolves in the medium under given conditions. Read a high solubility as much dissolved substance.

Molecules are shown by their SMILES. Values after ≈ are worked out from the molar mass of the structure shown.

The target of one data set is Cytochrome P450 3A4 (Homo sapiens, UniProt P08684). Description: Inhibition of CYP3A4 (unknown origin). The class given is ADME.
The target in data set [1] is Voltage-gated inwardly rectifying potassium channel KCNH2 (Homo sapiens, UniProt Q12809). Description: Inhibition of human ERG.
Data set [2] in a line: Inhibition of ERK in human A375SM cells harboring BRAF V600E mutant assessed as inhibition of RSK phosphorylation measured after 4 hrs by mesoscale electrochemiluminescent sandwich assay. The class given is cell-based. The settings on record: A375-SM. Put shortly: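 A375SM (BRAF V600E melanoma) cells, 10,000 per well, treated 4 h; lysed 20 min at 4 °C in Tris/NaCl/EGTA/EDTA/Triton/NaF buffer with protease and phosphatase inhibitors. Lysate captured with biotin anti-RSK1 on streptavidin MSD plate, detected with SULFO-TAG anti-pRSK (pThr359/Ser363) overnight at 4 °C; electrochemiluminescence read. IC50 from 11-point titration.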

Data set [3] has as its target Mitogen-activated protein kinase 1 (Homo sapiens, UniProt P28482). Description: Inhibition of human ERK2 preincubated for 15 mins followed by addition of IMAP peptide substrate and ATP measured after 60 mins by IMAP-FP assay. Put shortly: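 Final: 0.5 nM hERK2, 900 nM unlabeled + 80 nM labeled peptide, 30 µM ATP; 60 min, quenched with IMAP beads in binding buffer with 24 mM NaCl, read by fluorescence polarization after 60 min.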

Data set [4] deals with Mitogen-activated protein kinase 1 (Mus musculus, UniProt P63085). Description: Inhibition of mouse ERK2 preincubated for 15 mins followed by addition of IMAP peptide substrate and ATP measured after 60 mins by IMAP-FP assay.
The next data set has as its system A375-SM. Description: Antiproliferative activity against human A375SM cells harboring BRAF V600E mutant measured after 96 hrs by Cell Titer-Glo assay. The class given is functional, cell-based. Put shortly: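 Cells in DMEM/10 mM HEPES/10% FBS added after compound, incubated 96 h at 37 °C, 5% CO2; equilibrated 15 min at room temperature, viability by CellTiter-Glo luminescence. IC50 from 10-point, 3-fold titration curves.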
On the technique in general: ATP-based viability assays read luminescence as a measure of living cells.

The nature of data set [5]: Inhibition of ERK (unknown origin) assessed as inhibition of RSK phosphorylation. More on the design: species or system Homo sapiens.
A short description of data set [6]: Solubility in human FaSSIF at pH 6.5. It is filed as physicochemical. The essentials: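 Solubility measured in human fasted-state simulated intestinal fluid at pH 6.5.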
Data set [7] in a line: Inhibition of ERK human A375 cells assessed as inhibition of RSK phosphorylation measured after 4 hrs by mesoscale electrochemiluminescent sandwich assay. The note with it: A-375, 4 h.
The species named for data set [8] is Homo sapiens. Description: Selectivity ratio, ratio of IC50 for human ERK2 to IC50 for MEK1 (unknown origin).
For data set [9], the species on record is Homo sapiens. Description: Selectivity ratio, ratio of IC50 for human ERK2 to IC50 for COT (unknown origin).
Data set [10] is filed under the species Homo sapiens. Description: Selectivity ratio, ratio of IC50 for human ERK2 to IC50 for BRAF (unknown origin).
The species entered for data set [11] is Homo sapiens. Description: Selectivity ratio, ratio of IC50 for human ERK2 to IC50 for RAF1 (unknown origin).

Chain of Voltage-gated inwardly rectifying potassium channel KCNH2 (Q12809 whole entry): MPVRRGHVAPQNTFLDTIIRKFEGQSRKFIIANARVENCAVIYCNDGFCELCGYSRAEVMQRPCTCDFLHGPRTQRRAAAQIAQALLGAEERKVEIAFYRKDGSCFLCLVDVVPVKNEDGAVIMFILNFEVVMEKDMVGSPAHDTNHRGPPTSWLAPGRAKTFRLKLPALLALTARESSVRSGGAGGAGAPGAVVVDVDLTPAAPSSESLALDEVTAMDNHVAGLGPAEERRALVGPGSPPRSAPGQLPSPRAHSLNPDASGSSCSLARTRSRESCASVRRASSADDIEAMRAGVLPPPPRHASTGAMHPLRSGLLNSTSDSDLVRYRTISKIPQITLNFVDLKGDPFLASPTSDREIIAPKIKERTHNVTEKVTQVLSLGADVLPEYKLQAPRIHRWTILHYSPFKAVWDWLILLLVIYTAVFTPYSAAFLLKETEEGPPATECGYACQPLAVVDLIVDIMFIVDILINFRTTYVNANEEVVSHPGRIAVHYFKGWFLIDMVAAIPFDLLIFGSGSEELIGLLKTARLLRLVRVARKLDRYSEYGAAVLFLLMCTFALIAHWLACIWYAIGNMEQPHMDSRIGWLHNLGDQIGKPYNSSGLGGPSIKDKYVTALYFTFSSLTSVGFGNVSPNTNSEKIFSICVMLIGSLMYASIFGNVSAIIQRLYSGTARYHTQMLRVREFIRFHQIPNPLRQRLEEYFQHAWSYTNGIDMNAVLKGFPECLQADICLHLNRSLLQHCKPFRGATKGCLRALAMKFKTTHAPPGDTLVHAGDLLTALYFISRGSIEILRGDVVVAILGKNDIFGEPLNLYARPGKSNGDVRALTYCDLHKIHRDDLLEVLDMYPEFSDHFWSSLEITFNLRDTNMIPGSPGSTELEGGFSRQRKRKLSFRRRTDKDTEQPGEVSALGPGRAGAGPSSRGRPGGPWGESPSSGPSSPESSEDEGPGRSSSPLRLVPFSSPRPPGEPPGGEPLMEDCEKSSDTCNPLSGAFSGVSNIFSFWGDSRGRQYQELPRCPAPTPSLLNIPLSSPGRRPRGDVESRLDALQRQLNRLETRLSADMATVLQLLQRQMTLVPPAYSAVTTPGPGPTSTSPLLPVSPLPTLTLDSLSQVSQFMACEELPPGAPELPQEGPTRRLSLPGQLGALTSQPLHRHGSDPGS
Chain of Cytochrome P450 3A4 (P08684 whole entry): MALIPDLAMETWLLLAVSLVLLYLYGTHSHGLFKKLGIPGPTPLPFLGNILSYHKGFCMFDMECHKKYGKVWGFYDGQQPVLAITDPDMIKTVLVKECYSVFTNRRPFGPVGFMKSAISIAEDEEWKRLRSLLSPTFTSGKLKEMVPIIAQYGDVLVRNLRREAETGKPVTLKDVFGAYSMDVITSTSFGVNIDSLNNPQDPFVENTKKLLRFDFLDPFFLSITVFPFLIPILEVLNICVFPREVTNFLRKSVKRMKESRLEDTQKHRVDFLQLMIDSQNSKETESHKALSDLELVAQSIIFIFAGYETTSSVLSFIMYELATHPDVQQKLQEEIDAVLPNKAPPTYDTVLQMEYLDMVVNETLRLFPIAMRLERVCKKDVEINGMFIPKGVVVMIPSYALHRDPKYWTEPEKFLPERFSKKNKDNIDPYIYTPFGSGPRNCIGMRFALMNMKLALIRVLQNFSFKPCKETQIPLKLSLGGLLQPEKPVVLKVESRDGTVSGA
Chain of Mitogen-activated protein kinase 1 (Mus musculus, UniProt P63085) (P63085 whole entry): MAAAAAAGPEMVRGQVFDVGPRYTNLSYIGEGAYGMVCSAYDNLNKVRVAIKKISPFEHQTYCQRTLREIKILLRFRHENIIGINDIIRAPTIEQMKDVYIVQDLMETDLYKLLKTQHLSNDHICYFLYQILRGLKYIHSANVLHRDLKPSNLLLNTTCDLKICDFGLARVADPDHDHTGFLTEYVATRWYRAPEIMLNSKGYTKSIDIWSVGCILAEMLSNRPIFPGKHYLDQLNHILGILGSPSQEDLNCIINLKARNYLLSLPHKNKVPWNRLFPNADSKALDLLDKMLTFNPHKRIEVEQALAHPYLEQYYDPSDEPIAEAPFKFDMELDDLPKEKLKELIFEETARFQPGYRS
Chain of Mitogen-activated protein kinase 1 (Homo sapiens, UniProt P28482) (P28482 whole entry): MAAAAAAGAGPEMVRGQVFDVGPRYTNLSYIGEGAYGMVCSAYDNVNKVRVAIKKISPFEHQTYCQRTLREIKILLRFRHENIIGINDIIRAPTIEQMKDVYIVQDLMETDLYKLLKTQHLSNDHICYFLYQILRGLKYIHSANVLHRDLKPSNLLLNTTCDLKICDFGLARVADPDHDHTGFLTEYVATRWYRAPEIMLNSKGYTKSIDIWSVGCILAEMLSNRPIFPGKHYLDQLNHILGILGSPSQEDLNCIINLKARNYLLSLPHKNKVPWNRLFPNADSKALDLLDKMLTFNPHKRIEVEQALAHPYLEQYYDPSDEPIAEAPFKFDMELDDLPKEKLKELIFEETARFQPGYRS

As to `C[C@@H](NC(=O)Nc1cc2[nH]nc(-c3cnn(C)c3)c2cn1)c1ccccc1`, the IC50 against Cytochrome P450 3A4 was 380 nM; in [1], > 20000 nM; in data set [2], 110 nM; in data set [3] it was 0.3 nM.
Regarding `Cc1cc(-c2n[nH]c3cc(Nc4ncc(-c5ccccc5)s4)ncc23)ccn1`, the IC50 in [3] was > 3000 nM.
In the case of `C[C@@H](NC(=O)Nc1cc2[nH]nc(C3CCCC3)c2cn1)c1ccccc1`, the IC50 came out at 810 nM in data set [2] and 4 nM in data set [3].
For the compound `Cc1cc(-c2n[nH]c3cc(NC(=O)CCc4ccccc4)ncc23)ccn1`, half-maximal inhibition in [4] (IC50) was put at 420 nM.
For the compound `COc1cc(-c2n[nH]c3cc(NC(=O)N[C@H](C)c4ccccc4)ncc23)ccn1`, the IC50 in [2] was determined as 300 nM; in [3], 0.9 nM.
Consider `Cc1cc(-c2n[nH]c3cc(NC(=O)NC4CCc5ccccc54)ncc23)ccn1` (centres undefined), for which the figures for the IC50 in data set [2] and in data set [3] were 750 nM and 5 nM, respectively.
For the compound `O=C(Nc1ccc2[nH]nc(-c3ccncc3)c2c1)[C@@H]1CCN(CC(=O)N2CCN(c3ccc(-c4ncccn4)cc3)CC2)C1`, the results for the IC50 (in the data set with A375-SM; in data set [5]) were 39 nM and 57 nM, respectively. In data set [6], this compound yielded a solubility of 38 µM (≈ 22.3 µg/mL).
Consider `Cc1cc(-c2n[nH]c3cc(NC(=O)OCc4ccccc4)ncc23)ccn1`, for which the IC50 in data set [4] is > 3000 nM.
Turning to `C[C@@H](NC(=O)Nc1cc2[nH]nc(-c3ccnc(F)c3)c2cn1)c1ccccc1`, the IC50 against Cytochrome P450 3A4 is 29000 nM; in data set [1] it was > 20000 nM; in data set [2], 97 nM; in data set [3], 0.3 nM.
Consider `C[C@@H](NC(=O)Nc1cc2[nH]nc(-c3ccc(F)cc3)c2cn1)c1ccccc1`, for which the IC50 in data set [2] was 360 nM; in data set [3], 0.8 nM.
In turn, `Cc1cc(-c2n[nH]c3cc(Nc4nccs4)ncc23)ccn1` displayed an IC50 in data set [3] of 56 nM.
In the case of `C[C@@H](NC(=O)Nc1cc2[nH]nc(C3CC3)c2cn1)c1ccccc1`, in data set [2], the IC50 was found to be 550 nM.
Regarding `Cc1cc(-c2n[nH]c3cc(NC(=O)N[C@H](C)c4ccccc4)ncc23)cnn1`, the figures for the IC50 in [2] and in [3] were 810 nM and 0.9 nM, respectively.
As for `Cc1cc(-c2n[nH]c3cc(NC(=O)NCCc4ccccc4)ncc23)ccn1`, the IC50 in data set [7] worked out at 110 nM.
Regarding `Cc1cc(-c2n[nH]c3cc(NS(=O)(=O)NCc4ccccc4)ncc23)ccn1`, half-maximal inhibition in data set [3] (IC50) was put at 2400 nM.
Take `Cc1cc(-c2n[nH]c3cc(NC(=O)N[C@H](C)c4ccccc4)ncc23)cc(C)n1`: the IC50 on Cytochrome P450 3A4 is 780 nM; in data set [1], > 20000 nM; in data set [2], 130 nM; in data set [3], 0.3 nM.
In the case of `Cc1cc(-c2n[nH]c3cc(NC(=O)N[C@@H](C)c4ccccc4)ncc23)ccn1`, the IC50 in data set [7] amounted to 1800 nM.
Regarding `CCCc1n[nH]c2cc(NC(=O)N[C@H](C)c3ccccc3)ncc12`, the values for the IC50 in [2] and in data set [3] were 350 nM and 2 nM, respectively.
Take `Cc1cc(-c2n[nH]c3cc(NC(=O)NCc4ccccc4)ncc23)ccn1`: the Ratio IC50 in the data set filed under Homo sapiens [8], in the data set filed under Homo sapiens [9], in the data set filed under Homo sapiens [10] and in the data set filed under Homo sapiens [11] was < 100 each time. In addition, the 50% inhibitory concentration (IC50) is 220 nM in data set [2], 0.9 nM in data set [3] and 0.2 nM in data set [4].
Regarding `Cc1cc(-c2n[nH]c3cc(NC(=O)OCc4ccccc4)ccc23)ccn1`, the IC50 in [4] is > 3000 nM.
Regarding `Cc1cc(-c2n[nH]c3cc(NC(=O)Nc4ccccc4)ncc23)ccn1`, the IC50 in data set [2] was > 10000 nM.
